Assays:
[1] = target: Mitogen-activated protein kinase 8 (Homo sapiens, UniProt P45983); test: Inhibition of recombinant JNK1 after 60 mins by TR-FRET assay
[2] = Metabolic stability in mouse liver microsomes assessed as compound remaining after 30 mins; type: ADME, Microsome; settings: read-out: Stability
Summary of the method: (§1)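 Test compound incubated with mouse or human liver microsomes for 30 min. Read-out is the percent of parent compound remaining at the end of the incubation.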

[3] = target: Mitogen-activated protein kinase 10 (Homo sapiens, UniProt P53779); test: Inhibition of recombinant JNK3 after 60 mins by TR-FRET assay
[4] = Metabolic stability in human liver microsomes assessed as compound remaining after 30 mins; type: ADME, Microsome; settings: read-out: Stability; summary of the method: as §1
[5] = target: Mitogen-activated protein kinase 9 (Homo sapiens, UniProt P45984); test: Inhibition of recombinant JNK2 after 60 mins by TR-FRET assay
[6] = target: Mitogen-activated protein kinase 1 (Homo sapiens, UniProt P28482); test: Inhibition of recombinant Erk2 after 60 mins by TR-FRET assay
[7] = target: Mitogen-activated protein kinase 14 (Homo sapiens, UniProt Q16539); test: Inhibition of recombinant p38alpha after 60 mins by TR-FRET assay
MDR1 = test: Permeability from apical to basolateral side of MDCK cells expressing MDR1 after 120 mins; type: ADME, cell-based, Canis lupus familiaris; settings: dog, read-out: permeability
MDCK = test: Efflux ratio of permeability from […] side in MDCK cells expressing p-gp after 120 mins; type: ADME, cell-based, Canis lupus familiaris; settings: dog, 2 h

Mitogen-activated protein kinase 9, sequence (P45984 whole entry): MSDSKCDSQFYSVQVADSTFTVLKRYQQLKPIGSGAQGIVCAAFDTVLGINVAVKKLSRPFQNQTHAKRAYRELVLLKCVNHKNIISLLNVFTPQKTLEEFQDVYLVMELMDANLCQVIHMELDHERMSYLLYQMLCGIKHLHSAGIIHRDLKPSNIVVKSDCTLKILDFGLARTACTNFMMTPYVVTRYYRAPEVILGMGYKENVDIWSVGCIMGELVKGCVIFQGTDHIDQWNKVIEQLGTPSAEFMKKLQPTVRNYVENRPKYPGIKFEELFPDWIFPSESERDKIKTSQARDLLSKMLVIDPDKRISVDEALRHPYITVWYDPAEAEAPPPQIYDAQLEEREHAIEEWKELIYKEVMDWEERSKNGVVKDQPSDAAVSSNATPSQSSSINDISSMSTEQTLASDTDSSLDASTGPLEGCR
Mitogen-activated protein kinase 8, sequence (P45983 whole entry): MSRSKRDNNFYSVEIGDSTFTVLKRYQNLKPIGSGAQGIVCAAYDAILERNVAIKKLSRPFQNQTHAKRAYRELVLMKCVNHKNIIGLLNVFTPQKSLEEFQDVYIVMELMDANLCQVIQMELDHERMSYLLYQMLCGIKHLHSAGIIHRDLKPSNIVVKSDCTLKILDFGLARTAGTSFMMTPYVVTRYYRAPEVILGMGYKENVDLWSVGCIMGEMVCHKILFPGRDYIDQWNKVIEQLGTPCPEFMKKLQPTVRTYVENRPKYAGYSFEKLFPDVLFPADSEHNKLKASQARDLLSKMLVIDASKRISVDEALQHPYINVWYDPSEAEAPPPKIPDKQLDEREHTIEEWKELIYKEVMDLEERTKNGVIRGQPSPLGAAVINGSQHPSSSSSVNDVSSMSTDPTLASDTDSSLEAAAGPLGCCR
Mitogen-activated protein kinase 10, sequence (P53779 whole entry): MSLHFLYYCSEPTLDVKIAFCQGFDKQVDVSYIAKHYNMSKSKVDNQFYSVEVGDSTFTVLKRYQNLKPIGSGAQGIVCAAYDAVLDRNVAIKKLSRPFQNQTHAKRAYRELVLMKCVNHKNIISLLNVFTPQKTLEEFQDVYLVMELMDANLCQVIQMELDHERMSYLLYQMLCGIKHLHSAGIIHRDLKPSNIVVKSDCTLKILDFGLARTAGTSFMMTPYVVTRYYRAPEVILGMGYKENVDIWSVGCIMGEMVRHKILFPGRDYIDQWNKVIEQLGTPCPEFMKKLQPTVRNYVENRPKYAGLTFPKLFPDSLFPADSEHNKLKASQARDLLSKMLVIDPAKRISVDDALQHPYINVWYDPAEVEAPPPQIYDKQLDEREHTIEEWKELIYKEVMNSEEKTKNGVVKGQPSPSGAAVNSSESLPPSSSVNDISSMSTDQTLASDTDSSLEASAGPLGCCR
Mitogen-activated protein kinase 1, sequence (P28482 whole entry): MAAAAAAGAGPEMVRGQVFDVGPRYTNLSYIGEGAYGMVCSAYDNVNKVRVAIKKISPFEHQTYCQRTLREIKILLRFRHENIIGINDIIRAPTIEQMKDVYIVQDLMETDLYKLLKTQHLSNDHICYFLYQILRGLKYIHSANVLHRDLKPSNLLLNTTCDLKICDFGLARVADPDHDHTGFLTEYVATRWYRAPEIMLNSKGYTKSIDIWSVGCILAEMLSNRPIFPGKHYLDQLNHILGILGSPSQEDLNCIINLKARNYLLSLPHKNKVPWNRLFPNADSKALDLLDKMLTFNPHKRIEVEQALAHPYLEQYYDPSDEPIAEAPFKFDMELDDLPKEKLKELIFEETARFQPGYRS
Mitogen-activated protein kinase 14, sequence (Q16539 whole entry): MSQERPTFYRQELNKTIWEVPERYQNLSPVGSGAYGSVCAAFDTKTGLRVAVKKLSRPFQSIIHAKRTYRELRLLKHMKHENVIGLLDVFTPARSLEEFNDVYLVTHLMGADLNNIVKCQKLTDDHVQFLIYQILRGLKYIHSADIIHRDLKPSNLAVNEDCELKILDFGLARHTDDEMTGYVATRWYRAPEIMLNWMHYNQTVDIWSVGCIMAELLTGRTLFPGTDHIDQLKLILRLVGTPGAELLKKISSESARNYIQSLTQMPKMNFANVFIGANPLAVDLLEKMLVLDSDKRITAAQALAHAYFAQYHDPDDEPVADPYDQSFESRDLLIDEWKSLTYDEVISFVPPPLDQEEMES

Structure (SMILES): Cc1nc(-c2sccc2NC(=O)Cc2cccc3ccccc23)n(C)n1
- IC50 [1]: 30.3 µM
- remaining at 0.5 h [2]: 1%
- IC50 [3]: 31.5 µM
- remaining at 0.5 h [4]: 1%
- IC50 [5]: > 50 µM

Structure (SMILES): COCCN(C)C(=O)c1sccc1NC(=O)Cc1ccccc1
- IC50 [3]: > 50 µM
- IC50 [5]: > 50 µM

Structure (SMILES): Cc1n[nH]c(-c2sccc2NC(=O)Cc2cccc3ccccc23)n1
- IC50 [1]: 0.25 µM
- remaining at 0.5 h [2]: 1%
- IC50 [3]: 0.55 µM
- remaining at 0.5 h [4]: 1%
- IC50 [5]: 2.4 µM

Structure (SMILES): COC(=O)c1n[nH]cc1NC(=O)Cc1cccc2ccccc12
- IC50 [1]: 2.1 µM
- IC50 [6]: > 50 µM
- IC50 [3]: 5.4 µM
- IC50 [7]: > 50 µM
- IC50 [5]: 26.7 µM

Structure (SMILES): COc1ccc(CC(=O)Nc2ccsc2N2CCOC2=O)cc1
- Papp A→B at 2 h (MDR1): 26 ×10⁻⁶ cm/s
- IC50 [1]: > 50 µM
- remaining at 0.5 h [2]: 26%
- IC50 [3]: 37 µM
- remaining at 0.5 h [4]: 83%
- IC50 [5]: > 50 µM

Structure (SMILES): COC(=O)c1sccc1NC(=O)Cc1ccncc1
- IC50 [1]: 6.6 µM
- IC50 [3]: 17.2 µM
- IC50 [5]: > 50 µM

Structure (SMILES): COC(=O)c1nnsc1NC(=O)Cc1cccc2ccccc12
- IC50 [1]: > 50 µM
- IC50 [3]: > 50 µM
- IC50 [5]: > 50 µM

Structure (SMILES): C/C(=N/O)c1sccc1NC(=O)Cc1ccccc1
- IC50 [3]: 29 µM

Structure (SMILES): O=C(Cc1cccc2ccccc12)Nc1ccsc1-n1ccnc1
- IC50 [1]: 26.9 µM
- remaining at 0.5 h [2]: 0%
- IC50 [3]: 9 µM
- remaining at 0.5 h [4]: 17%
- IC50 [5]: > 50 µM

Structure (SMILES): CC(C)OC(=O)c1sccc1NC(=O)Cc1ccccc1
- IC50 [1]: 0.5 µM
- IC50 [3]: 1.4 µM
- IC50 [5]: 47.7 µM

Structure (SMILES): COC(=O)c1sccc1NC(=O)Cc1ccc(OC)cc1
- IC50 [1]: 0.8 µM
- IC50 [3]: 1 µM
- IC50 [5]: 14.1 µM

Structure (SMILES): COC(=O)c1sccc1NC(=O)Cc1cccc2cnccc12
- IC50 [1]: 0.27 µM
- IC50 [6]: > 50 µM
- IC50 [3]: 0.61 µM
- IC50 [7]: > 50 µM
- IC50 [5]: 3.1 µM

Structure (SMILES): Cc1cc(-c2sccc2NC(=O)Cc2cccc3ccccc23)n[nH]1
- remaining at 0.5 h [2]: 1%
- remaining at 0.5 h [4]: 2%
- IC50 [5]: 1.5 µM

Structure (SMILES): COC(=O)c1sccc1NC(=O)Cc1cccc2ncccc12
- IC50 [1]: 0.3 µM
- IC50 [3]: 0.61 µM
- IC50 [5]: 3 µM

Structure (SMILES): O=C(Cc1cccc2cnccc12)Nc1scnc1-c1ncn[nH]1
- IC50 [1]: 0.71 µM
- IC50 [6]: 24 µM
- remaining at 0.5 h [2]: 15%
- IC50 [3]: 0.82 µM
- IC50 [7]: > 50 µM
- remaining at 0.5 h [4]: 14%
- IC50 [5]: 2.6 µM
- Ratio (MDCK): 5

Structure (SMILES): COC(=O)c1ccccc1NC(=O)Cc1cccc2ccccc12
- IC50 [1]: 2.1 µM
- IC50 [3]: 1.7 µM
- IC50 [5]: 13.1 µM

Structure (SMILES): COc1ccc(CC(=O)Nc2ccsc2-c2cn(C)cn2)cc1
- Papp A→B at 2 h (MDR1): 7 ×10⁻⁶ cm/s
- IC50 [1]: 23.9 µM
- IC50 [6]: > 50 µM
- remaining at 0.5 h [2]: 1%
- IC50 [3]: 31 µM
- IC50 [7]: > 50 µM
- remaining at 0.5 h [4]: 49%
- IC50 [5]: > 50 µM

Structure (SMILES): COC(=O)c1cnccc1NC(=O)Cc1cccc2ccccc12
- IC50 [1]: 6.4 µM
- IC50 [3]: 6.5 µM
- IC50 [5]: 23.6 µM

Structure (SMILES): COC(=O)c1sccc1NC(=O)Cc1ccccc1-c1c[nH]nn1
- IC50 [1]: 7 µM
- IC50 [3]: 12.6 µM
- IC50 [5]: 35 µM

Structure (SMILES): C=C(C)c1sccc1NC(=O)Cc1ccccc1
- IC50 [3]: > 50 µM

Structure (SMILES): O=C(Cc1cccc2ccccc12)Nc1ccsc1-c1cc[nH]n1
- remaining at 0.5 h [2]: 0%
- remaining at 0.5 h [4]: 5%
- IC50 [5]: > 50 µM

Structure (SMILES): COc1ccc(CC(=O)Nc2ccsc2-n2cncn2)cc1
- IC50 [1]: 43.6 µM
- IC50 [3]: 45.6 µM
- IC50 [5]: > 50 µM

Structure (SMILES): Cc1nnc(-c2sccc2NC(=O)Cc2cccc3ccccc23)o1
- IC50 [1]: 1.8 µM
- remaining at 0.5 h [2]: 0%
- IC50 [3]: 2.1 µM
- remaining at 0.5 h [4]: 4%
- IC50 [5]: 16.3 µM

Structure (SMILES): O=C(Cc1ccccc1)Nc1ccsc1CO
- IC50 [3]: > 50 µM

Structure (SMILES): COc1ccc(CC(=O)Nc2ccsc2-c2c[nH]c(C)n2)cc1
- Papp A→B at 2 h (MDR1): 33.8 ×10⁻⁶ cm/s
- IC50 [1]: 23.4 µM
- IC50 [6]: > 50 µM
- remaining at 0.5 h [2]: 0%
- IC50 [3]: 27 µM
- IC50 [7]: > 50 µM
- remaining at 0.5 h [4]: 17%
- IC50 [5]: > 50 µM

Structure (SMILES): CCOC(=O)c1sccc1NC(=O)Cc1ccccc1
- IC50 [1]: 0.3 µM
- IC50 [3]: 0.7 µM
- IC50 [5]: 46.6 µM

Structure (SMILES): O=C(Cc1cccc2cnccc12)Nc1scnc1-c1cnccn1
- IC50 [1]: 0.41 µM
- IC50 [6]: > 50 µM
- remaining at 0.5 h [2]: 3%
- IC50 [3]: 0.47 µM
- IC50 [7]: > 50 µM
- remaining at 0.5 h [4]: 2%
- IC50 [5]: 2 µM
- Ratio (MDCK): 0.73

Structure (SMILES): COCCNC(=O)c1sccc1NC(=O)Cc1ccccc1
- IC50 [1]: 2.3 µM
- IC50 [3]: 3.8 µM
- IC50 [5]: > 50 µM
